The data set concerns MS2 coat protein. The experiment in a line: apparent Kd, MS2 coat protein; higher = weaker binding; RNA-MaP array; FMN 200 µM where present. Summed up:
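The titrant was SNAP-549-labelled MS2 coat protein, run from 0.7 or 1.5 nM in doubling steps to 3 µM. It was applied to designs transcribed by stalled E. coli RNA polymerase on Illumina sequencing-chip clusters, without ligand first and then with constant ligand, in 100 mM Tris-HCl pH 7.5, 80 mM KCl, 4 mM MgCl2, BSA, DTT, yeast tRNA and Tween-20. The apparent Kd is the median of filtered per-cluster binding-curve fits, with green signal normalised to red-channel RNA signal and control-cluster median Fmax.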

The mark [1] stands for this setting: designed as: OFF switch for flavin mononucleotide, no ligand.
The mark [2] stands for this setting: ligand present: flavin mononucleotide, designed as: OFF switch for flavin mononucleotide.
Where [3] appears, read: designed as: ON switch for flavin mononucleotide, no ligand.
Where [4] appears, read: ligand present: flavin mononucleotide, designed as: ON switch for flavin mononucleotide.

Turning to “UGGUGGUAGCAGGAUAUGCUUGUUGUGUAGUUUGCAGAAGGGCUAACAUGAGGAUCACCCAUGUAAGAGGUGUU”, the “apparent Kd” value reads like this: under setting [1], 331 nM; under setting [2], 162 nM.
For the sequence “GUUGCACAAAUUAACAUGAGGAUCACCCAUGUCAAAAGACAUGAGGAUAUGGAUCUGAAGAAGAUCCAGAAGGCAUAGUGCUAA”, the “apparent Kd” value is, setting by setting: under setting [3], 370 nM; under setting [4], 23.7 nM.
Regarding “CGUGCGUCGACAGGAUAUACAGAUUGGCUCCGGUACAUGAGGAUCACCCAUGUAGAAGGGUCACGCGCGGAUAGAACAUUCUAA”, the “apparent Kd” value stood at 9.09 nM under setting [1] and 40.3 nM under setting [2].
As for “GUAGCUAUCGGAGGAUAUUCAUACCGGAAAAGGACAUGAGGAUCACCCAUGUGGCGAAAGCCUUGGGAGAAGGCCGAUAGCUAC”, the “apparent Kd” value reads like this: under setting [3], 94.2 nM; under setting [4], 6.77 nM.
On to “UAUUAACACGAAGGAUAUGGUUACAUGAGGAUCACCCAUGUAUGUAUAUUGAUCUAGAUUUUUGACCAGAAGGUCGUGAGUAAA”, for which the “apparent Kd” value by setting is: under setting [1], 23.9 nM; under setting [2], 38.2 nM.
The matching figures for “AUGUUGAGCAGUGUAUUAAUAAAACAUGAGGAUCACCCAUGUAGAAGGCACGAGCUGAUCGCUCGUGAGGAUAUACAUCACUGC”: 5.15 nM and 5.9 nM.
Take “UGGUACUAGGGAGGAUAUGGGAACAUACAUGAGGAUCACCCAUGUUUAAGAAUGCCGAGAGGCAACUAGAAGGCCCUAGUACCU”: the “apparent Kd” value by setting is: under setting [3], 15.7 nM; under setting [4], 4.96 nM.
In the case of “AGGCGGGUAGGAUAUAUUUUCGUCAACAUGAGGAUCACCCAUGUGUCCUGAAGUGAUAUCAUAGAAGGGCCCAGCU”, the “apparent Kd” value is, setting by setting: under setting [1], 25.4 nM; under setting [2], 33.8 nM.
As to “UACAAUCUAUCUGAGGAUAUCAUGAAAAAAACAUGAGGAUCACCCAUGUGCAGGAAAACUGCAUAUGAGAAGGCAGAUAGAUUGA”, the “apparent Kd” value is 873 nM under setting [3] and 26.9 nM under setting [4].
With “UGCAUGUAUGAGAAGGCUAAUUUGGACAUUAUUUAUGAUGAUGUUUAGGUUAGAGGAUAUUGGGACAUGAGGAUCACCCAUGUA”, the “apparent Kd” value was 21.5 nM under setting [1] and 18 nM under setting [2].
Turning to “UUCGCUAAGGUGUAGCGAGACUUGCAAGAAGGGUGAAGAACAUGAGGAUCACCCAUGUAAGCCUUACAGGAUAUUGCUUGACGA”, the “apparent Kd” value under setting [3] is 106 nM and the “apparent Kd” value under setting [4] was 36.4 nM.
On to “ACAUAAUACGAGAAGGGAGUACAUGAGGAUCACCCAUGUGCUCAGAUGUACUCAGGAUAUCGGCUGACGCAAGGUUCAGGGAAU”, for which the “apparent Kd” value under setting [1] came out at 10.9 nM and the “apparent Kd” value under setting [2] came out at 128 nM.
The matching figures for “AUGCUUAUCGAAGGAUAUGGUUACAUGAGGAUCACCCAUGUUAUGCUUGGUUACUUGUUUAGUUUCCAGAAGGUCGAUUAGUUG”: 71 nM and 172 nM.
Turning to “CACGGAUAGUAGAAGGGUGACAUGAGGAUCACCCAUGUACACAUGCGUAUUAAAGUAUGUGAUACACAGGAUAUACUAUCCGUG”, the “apparent Kd” value runs as follows: under setting [3], 76.3 nM; under setting [4], 321 nM.
Regarding “GGAAAACAUGAGGAUCACCCAUGUGAGGAUAUCGAUGUCCACCCACCCGUGCGGGACUCGAGAAGGCACUUGGA”, the “apparent Kd” value under setting [1] stood at 44.4 nM and the “apparent Kd” value under setting [2] is 148 nM.
For “AGCAAGUAUACAUGAGGAUCACCCAUGUUUGAUAGGGUUUUCAGAAGGUACAAUUUGAGAUAGAGUAAGGAUAUGAAAUAUGCG”, the “apparent Kd” value reads like this: under setting [3], 182 nM; under setting [4], 56.3 nM.
For “AAUAUGUGAGGAUAUAUCCACCGCGUAGGCGCGCGGUGACAAUAGAAGGUACAUGAGGAUCACCCAUGUAGGGA”, the “apparent Kd” value worked out at 51.5 nM under setting [1] and 31.5 nM under setting [2].
The matching figures for “UGUCGGAGCAGAGGAUAUUACAUGAGGAUCACCCAUGUAUGAACCAAUAGCUGGAAACAGCAAUGUAAGAAGGCUGCUCCCACA”: 12 nM and 138 nM.
The matching figures for “UGUGGACAUGAGGAUCACCCAUGUGAGGAUAUGGUCUGGAUACACUUGAGCUCGGCAUCCAGAAGGCGCGUGGC”: 85.9 nM and 71.4 nM.
On the same counts, the results for “AGGUAAGAGUUAAUUGUGACGGUGAGAAGGCAAUAGUUUGUGACCGACAUGAGGAUCACCCAUGUUGAGGAUAUCACCACCUAC” are 9.59 nM and 40.1 nM.
As to “CGAUGUUAUGUCAGGAUAUGCAUUGCGAAAGCAAUGCAGAAGGGACAUGAGGAUCACCCAUGUCCUAACCAUCG”, the “apparent Kd” value was determined as 13.2 nM under setting [1] and 20.1 nM under setting [2].
Consider “GUGGUCAGACAUGAGGAUCACCCAUGUGGAAUAAAUAACGUCAAGGAUAUUCAAUAUAGGAUAUAGAAGAAGGUGAGAUUGGUG”, for which the “apparent Kd” value by setting is: under setting [3], 153 nM; under setting [4], 177 nM.
On the same counts, the results for “GUUAUACAUGAGGAUCACCCAUGUCAAUGUAGUCGAGGAUAUGGGUAGCUAUGAGGCGUACUAGAAGGCGAGGAGU” are 77.8 nM and 160 nM.
Take “GAACGCCUAGGAUAUACAUGAGGAUCACCCAUGUCGCCCAGUCCUGGAGUGACCUCUAGUAGAAGGAGGAAUAA”: the “apparent Kd” value was determined as 480 nM under setting [1] and 135 nM under setting [2].
On the same counts, the results for “GGGCUGUCAGGAUAUCGCGCGCGCGCGGAAAUGUGUGUGUGUGAGAAGGGACAUGAGGAUCACCCAUGUGGCCC” are 35.6 nM and 36.8 nM.
As to “GUUAGUUAAGGAUAUACUGGGAGCUGCGGCGUCUCGCCGCAACAUGAGGAUCACCCAUGUAGAAGGUGACCAUU”, the “apparent Kd” value reads like this: under setting [1], 320 nM; under setting [2], 229 nM.
The matching figures for “GGAUAGGACAGAGGAUAUACGUGCUAGAGAUACUAGCAAAAUUUCCUCACAUGAGGAUCACCCAUGUAGAAGGCUGUUCUAUCG”: 14.6 nM and 473 nM.
For the sequence “AUCAGCUCGUCAGGAUAUACGUCACUGCGUCUGCAGUGUGGUAAGAUCACAUGAGGAUCACCCAUGUAGAAGGGACGAGCUGAU”, the “apparent Kd” value was 14.1 nM under setting [1] and 254 nM under setting [2].
For the sequence “UACGGACAUGAGGAUCACCCAUGUGAGGAUAUCGAUAACGAUAGCAUAAUAUAAACGGCGAGAAGGCACAGCGU”, the “apparent Kd” value is, setting by setting: under setting [1], 32.6 nM; under setting [2], 45.8 nM.
The matching figures for “CCAUGCGGAUGAGGAUAUUCAUCCAUGAGGAUAGAAGAAGGCAUACAUGAGGAUCACCCAUGUAUACACAUGAGGAUCCCUUAC”: 128 nM and 178 nM.
On the same counts, the results for “CUUUUGUGAGGAUAUUAGUAGUAAAUAAAUAAAAUUACUACUUAGAAGGCACAUGAGGAUCACCCAUGUUCCUC” are 26.9 nM and 219 nM.
Consider “CAUCAUGCGUCUAAGGAUAUGUCUCACAAGACAUGAGGAUCACCCAUGUAGAAUAAAUAAAUGAUGCAGAAGGUGGAGCGCAUGC”, for which the “apparent Kd” value reads like this: under setting [3], 343 nM; under setting [4], 57.4 nM.
As to “AUCAGCUCGUCAGGAUAUACGUCACUGCGUCAGCAGUGUGGUAAGAUCACAUGAGGAUCACCCAUGUAGAAGGGCCGAGCUGAU”, the “apparent Kd” value was 12.2 nM under setting [1] and 184 nM under setting [2].
Take “GGACGUCACAUUAACAUGAGGAUCACCCAUGUCAAAAGACAUGAGGAUAUGCAUCCUAAUUGGAUGCAGAAGGCAUGGACGUCC”: the “apparent Kd” value under setting [3] worked out at 449 nM and the “apparent Kd” value under setting [4] was determined as 35 nM.
“AUGAGCCGAGGAGGAUAUGACGGGUGCUAAAUCACAUGAGGAUCACCCAUGUCAGAAGGCCUCGCCAUAUUUGAUGCUUUAGAG”: the “apparent Kd” value runs as follows: under setting [1], 201 nM; under setting [2], 9.55 nM.
The matching figures for “CUAAAUCAUGUAGGAUAUGCAUGGCGAAGCUACGCAGAAGGACAUGAGGAUCACCCAUGUCACUCCGUCUGCGUACAGACGGAG”: 19.7 nM and 92.3 nM.
On the same counts, the results for “AAGUAGAUCCGAGGAUAUACAUAGCGGAAACGCAACAUGAGGAUCACCCAUGUAGAAGGCGGAUCUACAGGUACUAAAGUACCA” are 7.77 nM and 13.5 nM.
For the sequence “CUUAUAAUUGAAGGAUAUCUAUAUCCAACAUGAGGAUCACCCAUGUUGAGGAUCACCCAUGUAAAGGAGAAGGUUAAUUAUAAG”, the “apparent Kd” value under setting [3] worked out at 104 nM and the “apparent Kd” value under setting [4] was 22.7 nM.
On the same counts, the results for “UGAGCGACCACAGGAUAUACUUGGGAAGACCGAGUAGAAGGGUGGAAGAGCGUGCAGUGACAUGAGGAUCACCCAUGUGGUUGU” are 122 nM and 82.2 nM.
In the case of “CCAGGCAGUGUGAGGAUAUGCUGGUCCUUGGAUCAGCAGAAGGCACAUGAGGAUCACCCAUGUGAAGAGCUUGG”, the “apparent Kd” value is, setting by setting: under setting [1], 23.9 nM; under setting [2], 115 nM.
For “GAAGUAUCCAAUAACAUGAGGAUCACCCAUGUCAAAAGACGGGAGGAUAUUGAUCUGAAGAAGAUCAAGAAGGCCUGGUGCUAA”, the “apparent Kd” value is, setting by setting: under setting [3], 19.2 nM; under setting [4], 11.1 nM.
Consider “GCUUGGCGAGGAUAUACAUGAGGAUCACCCAUGUGAGAGAAUAAAGUGAGGAAGAAAAGUAGAAGGCGCUGAGG”, for which the “apparent Kd” value amounted to 54 nM under setting [1] and 271 nM under setting [2].
The matching figures for “CCUUUGAAGAUCCUAAAUUUCGACAUGAGGAUCACCCAUGUGCAGGAUAUCGUGCCAGUGAUGUACGAGAAGGGCAGUCUCUGC”: 49 nM and 53.5 nM.
Regarding “GCUCGAUGCGCUGAGCACAUGAGGAUCACCCAUGUAAAAUAUCAGGAUAUUUACGUGCUUUAUGUAGAGAAGGGAUUAUCGAGC”, the “apparent Kd” value under setting [3] worked out at 101 nM and the “apparent Kd” value under setting [4] was found to be 41.4 nM.
Regarding “GGAUGUCAAAGACAUCCAAUUCGAACAUGAGGAUCACCCAUGUAGGAUAUGCUACUCAAAGAGUAGCAGAAGGACAUGUGCCUU”, the “apparent Kd” value is 30.6 nM under setting [1] and 213 nM under setting [2].
Consider “UAUAUAUUCGUAGGAUAUCCGUUAAAACCAUGUGGAGAAGGACGAACAUGAGGAUCACCCAUGUAUCAUGGUGUAGACAAUUUU”, for which the “apparent Kd” value under setting [1] stood at 40.3 nM and the “apparent Kd” value under setting [2] was 187 nM.
On the same counts, the results for “UGUCGGAGCAGAGGAUAUACAUGAGGAUCACCCAUGUAAUAAGAUCAAGCCUGGAAACAGGCAAUGUAGAAGGCUGCUCCGACA” are 34 nM and 422 nM.
The matching figures for “UGAUAGGACAGAGGAUAUACGUGCUAGAGAUACUAGCAAAAUUUCCUCACAUGAGGAUCACCCAUGUAGAAGGCUGUCCUAUCG”: 17.6 nM and 453 nM.

Source of the values: the EternaBench riboswitch data.
